Activity calls are given as the source filed them. The rule behind the calls is not given here.
Assays:
[1] = tested on: Radical scavenging activity; test: Antioxidant activity assessed as DPPH radical scavenging activity at 50 uM; format: functional
Procedure, shortened: (§1)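 DPPH radical bleaching, tested at 10, 50, 100 and 200 µM (printed as mM) following a published method, with resveratrol as reference.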

[2] = tested on: Radical scavenging activity; test: Antioxidant activity assessed as DPPH radical scavenging activity at 10 uM; format: functional; procedure, shortened: as §1
[3] = tested on: Radical scavenging activity; test: Antioxidant activity assessed as DPPH radical scavenging activity at 100 uM; format: functional; procedure, shortened: as §1
[4] = tested on: Radical scavenging activity; test: Antioxidant activity assessed as DPPH radical scavenging activity; format: functional; procedure, shortened: as §1
[5] = tested on: Radical scavenging activity; test: Antioxidant activity assessed as DPPH radical scavenging activity at 200 uM; format: functional; procedure, shortened: as §1
BV-2 [6] = test: Antiinflammatory activity against mouse BV2 microglia cells assessed as inhibition of LPS-induced NO production at 10 to 50 uM after 24 hrs; format: functional, cell-based
Procedure, shortened: (§2)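 BV-2 murine microglia kept in DMEM with 10% FBS and penicillin/streptomycin (37 °C, 5% CO2). Cells were plated at 1 × 10⁵ cells/mL and stimulated with LPS 100 ng/mL, alone or with compound at 1, 10 or 50 µM, for 24 h at 37 °C. Nitrite in the medium was read by Griess reagent at 540 nm. Mean ± SD of three observations.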

[7] = Neuroprotective activity in ICR mouse cortical neuron cells assessed as prevention of excitotoxic neuronal death after 24 hrs by LDH assay; format: functional; details: Cortical neurone, read-out: ED50 (the source's name)
Procedure, shortened: (§3)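 Primary cortical cultures from ICR mouse embryos at gestational day 15, plated on poly-D-lysine/laminin at 4.8 × 10⁵ cells/well in MEM with 5% FCS and mouse serum. Compound at 1–50 µM was co-applied with glutamate 50 µM for 24 h at 37 °C. LDH released into the medium was followed by NADH consumption with pyruvate, read at 340 nm. Mean ± SD of three observations.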

BV-2 [8] = test: Antiinflammatory activity against mouse BV2 microglia cells assessed as inhibition of LPS-induced NO production after 24 hrs; format: functional; details: BV-2, 24 h, read-out: ED50 (the source's name); procedure, shortened: as §2
Cortical neurone [9] = test: Neuroprotective activity in ICR mouse cortical neuron cells assessed as prevention of glutamate-induced neurotoxicity at 10 to 50 uM after 24 hrs by LDH assay; format: functional; procedure, shortened: as §3
Cortical neurone [10] = test: Neuroprotective activity in ICR mouse cortical neuron cells assessed as prevention of glutamate-induced neurotoxicity at 1 uM after 24 hrs by LDH assay; format: functional; procedure, shortened: as §3
BV-2 [11] = test: Antiinflammatory activity against mouse BV2 microglia cells assessed as inhibition of LPS-induced NO production at 1 uM after 24 hrs; format: functional, cell-based; procedure, shortened: as §2

Structure (SMILES) | IC50 [4] [µM] | EC50 (BV-2 [8]) [µM] | Activity [1] [%] | Activity [2] [%] | Activity [3] [%] | Activity [5] [%] | Activity (BV-2 [6]) | EC50 [7] [µM] | Activity (Cortical neurone [9]) | Activity (Cortical neurone [10]) | Activity (BV-2 [11])
O=C(Nc1ccccc1)c1ccc(/C=C/c2ccc(O)c(O)c2)cc1 | > 200 | – | 17.6 | 10.2 | 27.1 | 59.8 | – | – | – | – | –
O=C(c1ccccc1)N1CCN(C(=O)c2ccc(/C=C/c3ccc(O)c(O)c3)cc2)CC1 | 185 | – | 24.6 | 17.2 | 36.7 | 59.1 | – | – | – | – | –
O=C(c1ccc(/C=C/c2ccc(O)c(O)c2)cc1)N1CCOCC1 | > 200 | – | 10.2 | 5.7 | 19.1 | 29.4 | – | – | – | – | –
COC(=O)c1ccc(/C=C/c2ccc(O)c(O)c2)cc1 | > 200 | – | 8.95 | 2.31 | 16.5 | 29.3 | – | – | – | – | –
O=C(NC1CCCCC1)c1ccc(/C=C/c2ccc(O)c(O)c2)cc1 | 128 | – | 22.5 | 17.2 | 40.2 | 68.7 | – | – | – | – | –
O=C(CNC(=O)c1ccccc1)OCc1ccc(/C=C/c2ccc(O)c(O)c2)cc1 | > 200 | – | 28.1 | 21.2 | 33.2 | 46.9 | – | – | – | Active | –
COC(=O)/C=C/c1ccc(/C=C/c2ccc(O)c(O)c2)cc1 | > 200 | – | 5.31 | 5.91 | 5.73 | 5.29 | – | – | – | – | –
O=C(NCc1ccccc1F)c1ccc(/C=C/c2ccc(O)c(O)c2)cc1 | 43.6 | – | 42.2 | 29.8 | 52.3 | 88 | – | – | – | – | –
O=C/C=C/c1ccc(/C=C/c2ccc(O)c(O)c2)cc1 | > 200 | 1.51 | 21.2 | 13.2 | 28.8 | 54.4 | – | 42.3 | Active | Active | Active

Further lines, with some results ahead:

IC50 [4] [µM] | EC50 (BV-2 [8]) [µM] | Structure (SMILES) | Activity [1] [%] | Activity [2] [%] | Activity [3] [%] | Activity [5] [%] | Activity (BV-2 [6]) | EC50 [7] [µM] | Activity (Cortical neurone [9]) | Activity (Cortical neurone [10]) | Activity (BV-2 [11])
141 | – | C=CCN1CCN(C(=O)c2ccc(/C=C/c3ccc(O)c(O)c3)cc2)CC1 | 31.2 | 24.8 | 40 | 62.4 | – | – | – | – | –
98.1 | 1.95 | C=CCNC(=O)c1ccc(/C=C/c2ccc(O)c(O)c2)cc1 | 29 | 15 | 41.7 | 74.1 | Active | 29.6 | Active | – | –
47.9 | – | CCCCCCCCCCNC(=O)c1ccc(/C=C/c2ccc(O)c(O)c2)cc1 | 42 | 18.5 | 75.2 | 79.1 | – | – | – | – | –
69 | 0.82 | O=C(NCc1ccco1)c1ccc(/C=C/c2ccc(O)c(O)c2)cc1 | 35.1 | 21.9 | 48 | 79.2 | Active | 58.3 | Active | – | –
> 200 | – | O=C(NCC1CCCO1)c1ccc(/C=C/c2ccc(O)c(O)c2)cc1 (configuration not stated) | 18 | 16.7 | 26.5 | 31.7 | – | – | – | – | –
> 200 | – | CC1CCN(C(=O)c2ccc(/C=C/c3ccc(O)c(O)c3)cc2)CC1 | 21.3 | 15.1 | 31.5 | 48.6 | – | – | – | – | –
127 | – | CCOC(=O)c1cccc(NC(=O)c2ccc(/C=C/c3ccc(O)c(O)c3)cc2)c1 | 29.3 | 21.3 | 44.1 | 62.8 | – | – | – | – | –
> 200 | 1.12 | O=C(c1ccc(/C=C/c2ccc(O)c(O)c2)cc1)N1CCC(Cc2ccccc2)CC1 | 10.1 | 4.75 | 17.4 | 25.8 | – | – | Active | – | Active
> 200 | – | O=C(NCCCN1CCCC1=O)c1ccc(/C=C/c2ccc(O)c(O)c2)cc1 | 22.2 | 12.9 | 28.4 | 44 | – | – | – | – | –
> 200 | – | OC/C=C/c1ccc(/C=C/c2ccc(O)c(O)c2)cc1 | 8.64 | 6.82 | 11.5 | 17.3 | – | – | – | – | –
> 200 | – | Oc1ccc(/C=C/c2cc(O)cc(O)c2)cc1 [RESVERATROL] | 8.44 | 9.45 | 28.4 | 33.8 | – | – | – | – | –

Reference: ChEMBL document CHEMBL1153600, “Synthesis of novel trans-stilbene derivatives and evaluation of their potent antioxidant and neuroprotective effects” (Eur J Med Chem, 2009)
